# Laboratory results reported in ChEMBL document CHEMBL3124922, “The antitumor agent PBT-1 directly targets HSP90 and hnRNP A2/B1 and inhibits lung adenocarcinoma growth and metastasis” (J Med Chem, 2014).
# Calls of active or inactive are those of the source. No cut-off for these calls is given here.
# Experiments:
# CL1-5 [1] = experiment: Antiinvasive activity against human CL1-5 cells after 20 hrs by matrigel-coated transwell assay; type: functional, cell-based
# Method in brief: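 Transwell chambers (8 μm pores) coated with 5 μg/mL Matrigel; 2.5 × 10^4 cells seeded on top in medium with 10% NuSerum; after 20 h, cells reaching the lower side fixed in methanol, stained with 50 μg/mL propidium iodide and quantified by image analysis. Triplicate samples; mean ± SD of three independent experiments.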
# HSP90 and hnRNPA2/B1 [2] = biological target: T1, HSP90 and hnRNPA2/B1 (Homo sapiens, UniProt P08238+P22626); experiment: Inhibition of HSP90/hnRNPA2/B1 in human CL152 cells assessed as reduction of slug expression at 0.5 ug/ml after 5 hrs by Western blotting analysis; type: cell-based
# Method in brief: (§1)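 CL1-5 or CL152 cells exposed to a range of concentrations for 5 h; Slug (and E-cadherin) detected by Western blot with β-actin as loading control; representative of three experiments.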
# CL1-5 [3] = experiment: Reduction of filopodia formation in human CL1-5 cells at 0.1 to 0.75 ug/ml by immunofluorescence staining-based microscopic analysis; type: functional, cell-based
# HSP90 and hnRNPA2/B1 [4] = biological target: T1, HSP90 and hnRNPA2/B1; experiment: Inhibition of HSP90/hnRNPA2/B1 in human CL1-5 cells assessed as upregulation of E-cadherin expression after 0.5 to 2 hrs by Western blotting analysis; type: cell-based
# HSP90 and hnRNPA2/B1 [5] = biological target: T1, HSP90 and hnRNPA2/B1; experiment: Inhibition of HSP90/hnRNPA2/B1 in human CL152 cells assessed as upregulation of E-cadherin expression after 5 hrs by Western blotting analysis; type: cell-based
# HSP90 and hnRNPA2/B1 [6] = biological target: T1, HSP90 and hnRNPA2/B1; experiment: Inhibition of HSP90/hnRNPA2/B1 in human PC9 cells assessed as reduction of slug expression at 0.5 ug/ml after 5 hrs by Western blotting analysis; type: cell-based; settings: PC-9
# Mus musculus = experiment: Toxicity in Balb/c nu/nu mouse xenografted with human CL1-5 cells at 10 mg/kg, ip qd administered 3 times per week measured 2 times per week for 28 days; type: organism-based; parameters: dose 10 mg/kg, route intraperitoneal; settings: in vivo, 672 h
# Method in brief: (§2)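 Six-week-old male BALB/c nu/nu mice (SPF) given 1 × 10^6 CL1-5 cells s.c. in the right flank; at 100 mm^3 tumor volume (5–8 days), six mice per group randomized to compound 10 mg/kg/day or vehicle i.p. three times weekly. Volume from calipers as 0.5W²L; tumor volume and body weight recorded twice weekly.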
# HSP90 and hnRNPA2/B1 [7] = biological target: T1, HSP90 and hnRNPA2/B1; experiment: Inhibition of HSP90/hnRNPA2/B1 in human CL1-5 cells assessed as reduction of slug expression at >0.5 ug/ml up to 5 hrs by Western blotting analysis; type: cell-based; method in brief: as §1
# CL1-5 [8] = experiment: Antitumor activity against human CL1-5 cells xenografted in Balb/c nu/nu mouse assessed as orthotopic tumor growth inhibition at 10 mg/kg/day, ip administered 3 times per week measured 2 times per week for 28 days; type: functional, organism-based
# Method in brief: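 CL1-5 cells inoculated into the pleural cavity of 6-week-old BALB/c nu/nu mice (n = 6 per group); i.p. dosing with compound or DMSO vehicle three times weekly from day 5. At 28 days mice killed by CO2, organs formalin-fixed; tumor volume in excised lungs and metastatic nodule counts taken, mean ± SD of six mice.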
# HSP90 and hnRNPA2/B1 [9] = biological target: T1, HSP90 and hnRNPA2/B1; experiment: Inhibition of HSP90/hnRNPA2/B1 in human CL1-5 cells assessed as reduction of slug expression at 0.5 ug/ml after 2 hrs by Western blotting analysis; type: cell-based
# Method in brief: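 CL1-5 cells exposed to 0.5 μg/mL for 0.5, 1 or 2 h; Slug in cell extracts detected by Western blot with β-actin as loading control; representative of three experiments.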
# CL1-5 [10] = experiment: Antimigratory activity against human CL1-5 cells assessed as reduction of cell migration at 0.25 ug/ml after 1 to 12 hrs by wound healing assay relative to control; type: functional, cell-based
# Method in brief: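 Cells grown to near-confluence in 6 cm dishes, monolayer scratched with a pipet tip, debris washed off with PBS; incubated at 37 °C and photographed at 0, 4, 8 and 12 h. Cells migrating into the cell-free zone counted. Triplicate samples, at least three independent experiments, mean ± SD.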
# CL1-5 [11] = experiment: Antitumor activity against human CL1-5 cells xenografted in Balb/c nu/nu mouse assessed as subcutaneously implanted tumor growth inhibition at 10 mg/kg/day, ip administered 3 times per week measured 2 times per week for 28 days; type: functional, organism-based; method in brief: as §2
# HSP90 and hnRNPA2/B1 [12] = biological target: T1, HSP90 and hnRNPA2/B1; experiment: Binding affinity to HSP90/hnRNPA2/B1 in human CL1-5 cell lysate after 1 hr by affinity chromatographic analysis; type: cell-free
# Method in brief: (§3)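 CL1-5 lysate (10 mg protein; Tris pH 8.0 lysis buffer) held with or without 1 mM free ligand for 1 h, then loaded at 4 °C onto Sepharose 4B carrying the coupled ligand, with uncoupled beads as control. Washed with T buffer, eluted with 4 M urea/1 M NaCl; flow-through, wash and eluate probed by Western blot for HSP90, hnRNP A2/B1, HSP70 and β-actin.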
# HSP90 and hnRNPA2/B1 [13] = biological target: T1, HSP90 and hnRNPA2/B1; experiment: Inhibition of HSP90/hnRNPA2/B1 in human CL1-5 cells assessed as reduction of slug expression at 0.25 ug/ml up to 5 hrs by Western blotting analysis; type: cell-based; method in brief: as §1
# CL1-5 [14] = experiment: Binding affinity to HSP70 in human CL1-5 cell lysate after 1 hr by affinity chromatographic analysis; type: cell-free; method in brief: as §3
# HSP90 and hnRNPA2/B1 [15] = biological target: T1, HSP90 and hnRNPA2/B1; experiment: Inhibition of HSP90/hnRNPA2/B1 in human CL1-5 cells; type: cell-based
# HSP90 and hnRNPA2/B1 [16] = biological target: T1, HSP90 and hnRNPA2/B1; experiment: Inhibition of HSP90/hnRNPA2/B1 in human CL1-5 cells assessed as reduction of slug expression at >0.5 ug/ml after 24 hrs by Western blotting analysis; type: cell-based
# T1 sequence (P08238 whole entry, looked up): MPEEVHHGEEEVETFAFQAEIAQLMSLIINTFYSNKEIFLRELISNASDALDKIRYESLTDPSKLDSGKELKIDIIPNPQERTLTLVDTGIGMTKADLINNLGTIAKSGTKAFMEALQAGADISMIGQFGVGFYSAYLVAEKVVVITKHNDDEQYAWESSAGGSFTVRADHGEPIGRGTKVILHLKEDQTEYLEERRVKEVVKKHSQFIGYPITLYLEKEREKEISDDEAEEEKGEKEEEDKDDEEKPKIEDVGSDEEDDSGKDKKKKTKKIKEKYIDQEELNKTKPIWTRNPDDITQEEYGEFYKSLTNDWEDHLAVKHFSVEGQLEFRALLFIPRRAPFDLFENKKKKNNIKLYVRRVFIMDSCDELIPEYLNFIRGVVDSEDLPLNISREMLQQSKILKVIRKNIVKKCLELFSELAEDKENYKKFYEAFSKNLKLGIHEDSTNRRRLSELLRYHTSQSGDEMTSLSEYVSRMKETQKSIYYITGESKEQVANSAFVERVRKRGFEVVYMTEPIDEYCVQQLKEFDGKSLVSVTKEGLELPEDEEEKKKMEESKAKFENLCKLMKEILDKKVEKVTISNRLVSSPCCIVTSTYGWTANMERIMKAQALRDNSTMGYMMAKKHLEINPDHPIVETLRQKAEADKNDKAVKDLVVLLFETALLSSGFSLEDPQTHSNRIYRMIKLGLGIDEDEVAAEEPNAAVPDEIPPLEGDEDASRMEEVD
# T1 sequence (P22626 whole entry, looked up): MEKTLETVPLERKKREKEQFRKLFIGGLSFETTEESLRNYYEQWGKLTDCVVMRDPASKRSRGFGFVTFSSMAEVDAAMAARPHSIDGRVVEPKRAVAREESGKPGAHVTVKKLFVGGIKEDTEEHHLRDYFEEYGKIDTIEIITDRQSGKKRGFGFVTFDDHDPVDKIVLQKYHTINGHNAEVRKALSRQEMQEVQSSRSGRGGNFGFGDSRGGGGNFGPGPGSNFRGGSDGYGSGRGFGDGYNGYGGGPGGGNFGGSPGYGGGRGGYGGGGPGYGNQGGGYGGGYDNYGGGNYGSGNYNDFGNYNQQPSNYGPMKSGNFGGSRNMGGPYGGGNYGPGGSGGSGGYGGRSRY
Structure (SMILES),Activity (CL1-5 [1]),inhibition (HSP90 and hnRNPA2/B1 [2]),Activity (CL1-5 [3]),inhibition (HSP90 and hnRNPA2/B1 [4]),inhibition (HSP90 and hnRNPA2/B1 [5]),inhibition (HSP90 and hnRNPA2/B1 [6]),Activity (Mus musculus),inhibition (HSP90 and hnRNPA2/B1 [7]),TGI (CL1-5 [8]),inhibition (HSP90 and hnRNPA2/B1 [9]),Activity (CL1-5 [10]),TGI (CL1-5 [11]),Activity (HSP90 and hnRNPA2/B1 [12]),inhibition (HSP90 and hnRNPA2/B1 [13]),Activity (CL1-5 [14]),IC50 (HSP90 and hnRNPA2/B1 [15]) [µg/mL],inhibition (HSP90 and hnRNPA2/B1 [16])
COc1ccc2c(CN3CCC(CO)CC3)cc3cc4c(cc3c2c1)OCO4,Dose-dependent effect,Active,Active,Dose-dependent effect,Dose-dependent effect,Active,Non-toxic,Active,Active,Active,Active,Active,,,,,
Cl.Cl.NCCOCCOCCOCCOc1ccc2c(CN3CCC(CO)CC3)cc3cc4c(cc3c2c1)OCO4,,,,,,,,,,,,,Active,inactive,inactive,0.5,Active
